Assay outcomes deposited in PubChem by several laboratories.
ASAP1 inh – inhibitors of human ASAP1 ArfGAP activity, primary screen, biochemical, fluorescence polarization | ASAP1-stimulated ARF1 GTP hydrolysis, GDP FP detection | inhibition, % at 16.5 µM | 0.19% of 360,000 active | AID 624377, 2012; in the data active = inhibition above about 25%
Target sequence (Q9ULH1 325-724 limits assumed): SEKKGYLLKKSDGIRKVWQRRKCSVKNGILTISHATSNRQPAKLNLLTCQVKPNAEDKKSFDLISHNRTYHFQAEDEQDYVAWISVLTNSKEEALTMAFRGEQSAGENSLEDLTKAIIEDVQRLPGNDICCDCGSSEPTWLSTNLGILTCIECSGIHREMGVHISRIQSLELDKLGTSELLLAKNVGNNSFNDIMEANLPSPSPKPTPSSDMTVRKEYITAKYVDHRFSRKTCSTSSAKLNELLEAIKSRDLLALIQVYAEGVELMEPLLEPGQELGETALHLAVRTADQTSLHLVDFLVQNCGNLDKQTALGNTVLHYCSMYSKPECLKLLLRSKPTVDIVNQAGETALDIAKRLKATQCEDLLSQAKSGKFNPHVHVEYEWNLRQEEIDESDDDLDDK
ARFGAP1 inh – inhibitors of rat ARFGAP1 GAP activity, primary screen, biochemical, fluorescence polarization, GDP tracer; 0.26% of 360,000 active; Arfgap1-stimulated ARF1 GTP hydrolysis, GDP FP detection; ADP-ribosylation factor GTPase-activating protein 1 (Rattus norvegicus), Q62848; inhibition, % at 16.5 µM; AID 651572, 2012;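 active = inhibition above a per-plate limit, mean inhibition of low control wells plus 3 SD, cut at about 25% in these data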
Target sequence (Q62848 1-136 limits assumed): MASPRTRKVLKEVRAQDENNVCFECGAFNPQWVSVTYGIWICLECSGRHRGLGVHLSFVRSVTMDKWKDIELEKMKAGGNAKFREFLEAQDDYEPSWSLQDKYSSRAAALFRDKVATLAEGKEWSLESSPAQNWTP
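Material: truncated rat Arfgap1 GAP domain; Incubation: compound-enzyme preincubation 20 min, reaction 120 min, detection 60 min, 25 °C; Read-out: percent inhibition of Arfgap1-stimulated GTP hydrolysis; Technique: FP, GDP Alexa 633 tracer displaced from anti-GDP antibody, 620/688 nm; Controls: No-Arfgap1 wells (100%) versus DMSO full-reaction wells (0%); Replication: single well per compound.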
NadD block – inhibitors of S. aureus NadD, primary screen, biochemical, colorimetric, uHTS. 0.78% of 360,000 active. inhibition, % at 20 µM. purified NadD enzyme, colorimetric absorbance read-out. Nicotinate-nucleotide adenylyltransferase NadD (Staphylococcus aureus N315). AID 602399, 2012; in the data active = inhibition above about 26%
rCAG RNA binder – binders of r(CAG) RNA repeats, primary screen, biochemical, fluorescence. r(CAG) RNA repeat, TO-PRO-1 dye displacement fluorescence. inhibition, % at 3 µM. 1.3% of 370,000 active;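 active = inhibition above the plate cutoff, the mean of all test compounds on that plate plus 3 SD, cut at about 35% in these data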;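 also: higher means more dye released from RNA so lower well fluorescence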
NadD inh conf – inhibitors of S. aureus NadD, confirmation, biochemical, colorimetric, single concentration | shares compounds with NadD block | purified S. aureus NadD, colorimetric enzyme assay | inhibition, % at 20 µM | 13% of 2,000 active; in the data active = inhibition mostly above about 42%, no sharp cut-off; inactive = mostly below about 42%
A number is an active result; n = inactive; x = not tested or not shown; + = active, no number; ! = not confirmed by another sample. In the library only some 2.2% were active in any assay of this set; here they are far more common.

SMILES	ASAP1 inh	ARFGAP1 inh	NadD block	rCAG RNA binder	NadD inh conf
CC(C)CN(C(=O)COc1ccccc1C(=O)NCc1ccccc1)C1CCS(=O)(=O)C1 (centres undefined)	n	n	n	n	x
COc1cccc(/C=N/n2c(-c3cc(C)[nH]n3)n[nH]c2=S)c1	n	n	n	n	x
CCN(CC(=O)Nc1c(F)cccc1F)C(=O)c1ccc2c(c1)OCO2	n	n	n	n	x
COC(=O)[C@]12C[C@H](CC(=O)N3CCOCC3)C(=O)N(Cc3ccc(Cl)cc3Cl)C1=C[C@H](C1CCCC1)O[C@@H]2C	x	x	x	n	x
Cc1cc(C)n2nc(C(=O)N/N=C/c3c4ccccc4cc4ccccc34)nc2n1	n	n	29	n	n
CC(=O)N1C[C@@H](CO)[C@@H]2C[C@H]1c1ccccc1N2C	n	n	x	n	x
S=C(NCc1ccc(Cl)cc1)OC1CCC12CCC(c1ccccc1)CC2 (centres undefined)	x	x	x	n	x
Cc1cc(CNC(=O)c2cccc3c2C(=O)c2ccc(-c4ccc(F)cc4OCc4ccccc4)cc2S3(=O)=O)c(C(F)(F)F)o1	n	n	52	43	n
CC(C)(C)N1Cc2nnn(Cc3ccccc3)c2-c2ccccc2S1(=O)=O	x	x	x	n	x
COc1ccc(C(=O)Nc2ccccc2C(=O)O)cc1Cl	n	n	n	n	x
CC1(C(=O)NS(=O)(=O)c2ccccc2Cl)CCN1C(=O)C1(c2ccccc2)CCCC1 (centres undefined)	n	n	n	n	x
NS(=O)(=O)c1ccc(NC(=O)/C=C/c2cn(-c3ccccc3)nc2-c2cccc(Cl)c2)cc1	n	n	41.3	n	n
O=C1c2ccc(-c3ccc(Cl)c(C(F)(F)F)c3)cc2S(=O)(=O)c2cccc(C(=O)N3CCN(c4ncc(Br)cn4)CC3)c21	n	n	52	n	n
COc1ccccc1NC(=O)Nc1nc(C(N)CCc2ccccc2)cs1 (centres undefined)	n	n	n	n	x
O=C(NCc1ccccc1)[C@H]1CCCN1C(=O)[C@H]1CCCN1C(=O)c1ccc(F)cc1	n	n	x	n	x
CC(C)(C)NC(=O)C(c1cccc2ccccc12)n1c(=O)c(-c2ccccc2)nc2ccccc21 (centres undefined)	n	n	x	n	x
CC(C)(C)c1ccc(Oc2cccc(C3CC(=O)C(C4NCCc5ccccc54)C(=O)C3n3cncn3)c2)cc1 (centres undefined)	n	n	40.5	n	n
N#CC/C(N)=N/Nc1nc2ccccc2nc1Cc1ccccc1	n	n	34.2	n	n
COc1cc(OC)cc(C2=Cc3ccccc3C(CC(=O)c3ccco3)N2c2ccc(-c3cccnc3)cc2)c1 (centres undefined)	n	n	34.9	n	n
CC(C)Oc1cccc(-c2n[nH]c(=S)n2N=Cc2ccc(O)cc2O)c1	x	x	x	n	x
O=C(N/N=C/c1ccccn1)c1sc2ccccc2c1Cl	n	n	n	n	x
COC(=O)c1ccc(N2C(c3cc(OC)cc(OC)c3)=Cc3ccc(-c4cccnc4)cc3C2CC(=O)C2CC2)cc1 (centres undefined)	n	n	32.1	n	n
O=C(CSc1nnc(-c2cccnc2)n1-c1ccccc1)Nc1cccc2ccccc12	x	x	x	n	x
CC(C)(C)OC(=O)CC[C@@H](C(=O)NCCCCCCCCCCC(=O)N1CCN(C(=O)OC(C)(C)C)CC1)n1cc(CCCCCNC(=O)OC(C)(C)C)nn1	n	n	32	n	n
Cn1cnc([N+](=O)[O-])c1Sc1nnc(-c2ccccc2)c(-c2ccccc2)n1	n	n	x	n	x
SMILES	ASAP1 inh	ARFGAP1 inh	NadD block	rCAG RNA binder	NadD inh conf
CC(=O)c1cc(-c2ccccc2-c2ccccc2)c(=O)n2c1CCC2	x	x	x	n	x
Cc1c[nH]c2cccc(-c3cccc4ccccc34)c12	x	x	x	n	x
O=C(NC(=S)Nc1nc(-c2ccccc2)cs1)c1cncc(Br)c1	n	n	32.7	n	n
COc1cc(NS(=O)(=O)c2ccc(NC(=S)NC(C)=O)cc2)nc(OC)n1	n	n	n	n	x
CN(C)C(=S)Nc1cccc(-c2n[nH]c(=S)o2)c1	n	n	n	n	x
N=C1S/C(=C\c2cccc3ccccc23)C(=O)N1c1ccc(F)cc1	n	n	33	n	n
C=C(C)CSc1nnc(-c2cc(-c3ccc(OC)cc3)n[nH]2)n1N	x	x	x	n	x
COc1ccccc1C=NN=C(NN=Cc1ccccc1OC)NN=Cc1ccccc1OC	n	n	35.1	n	n
CC(C)(C)C(=O)OC12CCCN(C1)/C(=C/c1ccncc1)C2 (centres undefined)	x	x	x	n	x
C=CCc1c(C)[nH]c(=S)c(C#N)c1C	n	n	33.5	n	n
C[c-]1[c-](C)[c-](C)[c-](C)[c-]1C.[Fe].c1cc2nccc(N3CCCC3)[c-]2c1 (centres undefined)	n	n	74.9	n	31.8!
Cc1cccc(C(O)c2ncc(-c3ccccc3F)[nH]2)c1C (centres undefined)	n	n	n	n	x
O=[N+]([O-])c1cc2c(cc1/C=N/Nc1nc(Nc3ccccc3)nc(N3CCCCC3)n1)OCO2	n	n	39	n	n
Cc1ccc(CC(=O)N/N=C/c2ccc(OC(=O)c3ccc([N+](=O)[O-])cc3)cc2)cc1	n	n	33	n	n
COc1cc(/C=C2/SC(=S)NC2=O)ccc1OS(=O)(=O)c1ccc(C)cc1	x	x	n	x	x
CC(C)[C@H](NC(=O)OC(C)(C)C)C(=O)N1CCC(Oc2cccnc2)CC1	x	x	x	n	x
O=[N+]([O-])c1ccc(Nc2nc(NC3CCCCC3)nc(N3CCCC3)n2)cc1	n	n	39	n	n
N#CCC(=O)N/N=C/c1ccc(N2N=C(c3ccccc3)CC2c2ccccc2)cc1 (centres undefined)	n	n	48.7	n	n
CCOc1ccccc1Nc1nc(-c2sc(NC(=O)c3cccc(Cl)c3)nc2C)cs1	n	n	55.3	n	n
Cc1ccc(NC(=O)c2ccc(N/N=C/c3cccc(O)c3)c([N+](=O)[O-])c2)cc1	n	n	36.2	n	n
